{"source": "the RNAGym collection of RNA variant scans (doi:10.1126/science.aae0568)", "parents": {"B1": {"name": "tRNA (parent)", "chain": "GUUCCGUUGGCGUAAUGGUAACGCGUCUCCCUCCUAAGGAGAAGACUGCGGGUUCGAGUCCCGUACGGAACG"}}, "note": "Variants at the floor of the assay were thinned out."}
{"variants_of": "B1", "test": "yeast fitness relative to wild type (ratio to wild type); higher = fitter; tRNA-Arg(CCU), competitive growth, 37 C, YPD", "in_short": "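Changes in genotype frequencies gave Darwinian fitness relative to wild type. Frequencies were read by 100-nucleotide paired-end sequencing of gene amplicons before and after pooled Saccharomyces cerevisiae strains, carrying tRNA-Arg(CCU) gene variants at the native locus, were competed in YPD at 37°C for 24 hours in six replicates. A genotype was kept only with ≥ 100 starting reads, and estimates < 0.5 were set to 0.5.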"}
{"variant": "GUUACGUUGGCGUAAAGGUAACGCGUCUGCCUCCUAAGGAGAAGACUGCGGGUUUGAGUCCCGUAUGGAACG", "yeast fitness": "≤ 0.5"}
{"variant": "GUUACGUUGGCGGAAUGGUAACGCGUCUCCCUCCUAAGGAGAAGACUGCGGGUUCGAGUCCCGUACGGAACG", "yeast fitness": 0.619}
{"variant": "GUUACGUUGGCGUAACAGUAACGCGUCUCCCUCCUAAGGAGAAGACUGCGGGUUCGAGUCCCGUACGGUACG", "yeast fitness": "≤ 0.5"}
{"variant": "GUUACGUUGGCGUAAUGGGAACGCGUCUCCGUCCUAAGGAGAAGCGUGCGGGUUCCAGUCCCACACCGAACG", "yeast fitness": "≤ 0.5"}
{"variant": "GUUACGUUGGCGUAAUGGAAACGCGUCUCCCUCCUAAGGAGAAAACUGCGGGCUCGAGUCCCGUACGGAUCG", "yeast fitness": "≤ 0.5"}
{"variant": "GUUACGUUGGCGUAAAGGUAACGCGUCUCCCUCCUAAGGAGACGACUGCGGGUUCGAGUCCCGUACGGAACG", "yeast fitness": "≤ 0.5"}
{"variant": "GUUACGUUGGCGUAAGGGUAACGUGUCUCCCUCCUAAGGAGAAGACUACGGGUUCGAGUCCCGUACGGAACG", "yeast fitness": 0.643}
{"variant": "GUUACGUUGGCGGAAUGGUAACGCGUCUCCCUCCUAAGGAGAAGUCAGCGGGUUCGAGUCCCGUACGGAACG", "yeast fitness": 0.616}
{"variant": "GUUACGUUGGCGUAAGGGUAACGCGUCUCCCUCCUAAGGAGAAGACUGCGGCUUCGAGUCCCGAACGGAACG", "yeast fitness": "≤ 0.5"}
{"variant": "GUUACGUUGGCGCAAUGGUAACGCGUCUCUCUCCUAAGGGGAAGACUGCGGGUUAGAGUCCCCUCCGGAACG", "yeast fitness": "≤ 0.5"}
{"variant": "GUUACGUUGGCGUAAUGGUAACGCGUCACACUCCUAAGGAGAAGACUGGGGGUUCGAGUCCCGUACGGACCG", "yeast fitness": "≤ 0.5"}
{"variant": "GUUACGUUGGCGUAAUGGGAACGCGUCUCCCUCCCAAGGAGAAGACUGCGGGUUCGAGUCCCGUACGGAACG", "yeast fitness": "≤ 0.5"}
{"variant": "GUUACGUUGGCGUAAUGGUAACGCGUCACCCUCCUAAGGAGAAGACUGCGGGUUCGAGUCCCGUACGGAACG", "yeast fitness": 0.761}
{"variant": "GUUACGUUGGCGUAACAGUAACGCGUCUCCCUCCUAAGGAGAAGACUGCGGGUUCGAGUCCCGUACGGAACG", "yeast fitness": 0.567}
{"variant": "GUUACGUUGGCGUAAGGGUAAUUCGUCUCCCUCCUAAGGAGCAGACUGCCGGUUCGAGUCCCGUAUGGAACG", "yeast fitness": "≤ 0.5"}
{"variant": "GUUACGUUGGCGAAAUGAUAACGCGUCUCCCUCCUAAGGAGAAGACUGCGGAUUGGAGUCCCGUACGGAACG", "yeast fitness": "≤ 0.5"}
{"variant": "GUUACGUUGGCGUAAUGGUAACGCGCCUCCCUCCUAAGGAGAAGACUGCGGGUUCGAGUCCCGUCCGGAACG", "yeast fitness": "≤ 0.5"}
{"variant": "GUUACGUUGGCGUAAGGGUAACGCGUCUCCCUCCUAAGGAGAAGACUGCGGGUUCGAGUCCCGUACGGAACG", "yeast fitness": 0.651}
{"variant": "GUUACGUUGGCGUAACGGUAACGCGUGUCCCUCCUAAGGAGGAGACUGCGGGAUCGAGUCCCGUACGGAACG", "yeast fitness": "≤ 0.5"}
{"variant": "GUUACGUUGGCGGAAUGGUAACGCGUCUCCCUCCUAAGGAGAAGUCAGCGGGUUCGAGCCCCGUACGGAACG", "yeast fitness": "≤ 0.5"}
{"variant": "GUUACGUUGGCGUAAUGGGAACGCGUCUCCCUCCUAAGGAGAAGACUGCGGGUUCGAGUCCCGUACGGAACG", "yeast fitness": 0.742}
{"variant": "GUUACGUUGGCGUAAUGGAAACGCGUCUCCCUCCUAAGGAGAAGACUGCGGGUUCGAGUCCCGUACGGAACG", "yeast fitness": 0.854}
{"variant": "GUUACGUUGGCGUAAUGGAAACGCGUCUCCCUCCUAAGGAGAAGACUGCGGGUUCGAGUCCCGUACGGCACG", "yeast fitness": 0.602}
{"variant": "GUUACGUUGGCGUAACAGUAACGCGUCUCCUUCCUAAGGAGAAGACUGCGGGUACGAGUCCCGUACGGAACG", "yeast fitness": "≤ 0.5"}
{"variant": "GUUACGUUGGCGUAAGGGUAAUUCGUCUCCCUCCUAAGGAGCAGACUGCCGGUUCGAGUCCCCUACGCAACG", "yeast fitness": 0.604}
{"variant": "GUUACGUUGGCGUAAUGGUAACGCGACUCCCUCGUAAAGAGAAGACUGCGGGUUCGAGUCCCGUACGCAACG", "yeast fitness": "≤ 0.5"}
{"variant": "GUUACGUUGGCGUAAAGGUAACGCGUCUCCCCCCUAAGGAGAAGACUGCGGGUUCGAGUCCUGUACGGAUCG", "yeast fitness": "≤ 0.5"}
{"variant": "GUUACGUUGGCGUAAUGGGAACGCGUCUCCCUCCUAAGGAGAAGGUUGCGGGUUCGAGUCCCGUACGGAACG", "yeast fitness": "≤ 0.5"}
{"variant": "GUUACGUUGGCGCAAUGGUAACCCGUCUCCCUCGUAAGGGGAAGGCUGCGGGCUCGAGUCCCGAACGGAACG", "yeast fitness": "≤ 0.5"}
{"variant": "GUUACGUUGGCGUAAUGGCAACGCGUCUCCCUCCCAAGGAGAAGACUGCGGGUUCGAGUCCCGUACGGAACG", "yeast fitness": 0.685}
{"variant": "GUUACGUUGGCGUAACAGUAACGCGUCUCCCUCCUAAGGCGAUGACAGCGGGUUCGAGUACCGUACGGAACG", "yeast fitness": "≤ 0.5"}
{"variant": "GUUACGUUGGCGUAAUGGGAACGCGUCUCCGUCCUAAGGAGAAGCGUGCGGGUUCGAGUCCCGUACGGAACG", "yeast fitness": 0.555}
{"variant": "GUUACGUUGGCGUAAUGGUAACGCGGCUCCCUCCUAAGGAGAACACUGCGGGUUCGAACCCCGUACGCAACG", "yeast fitness": "≤ 0.5"}
{"variant": "GUUACGUUGGCGUAACAGUAACGCGUCUCCCUCCUAAGGAGAAGACUGCGGGUUCGAGUCCAGUACGGAACG", "yeast fitness": "≤ 0.5"}
{"variant": "GUUACGUUGGCGCAAUGGUAACGCGUCUCCCGCCUAAGGAGAAGACUGCGGGUUCGAGUCCCGUACGGAACG", "yeast fitness": 0.571}
{"variant": "GUUACGUUGGCGUAAUGGUAACGCGGCUCCCUCCUAAGGAGAACACUGCGGGUUCGAAUCCCGUACGGAACG", "yeast fitness": 0.535}
{"variant": "GUUACGUUGGCGUAAUGGUAACGCGGCUCCCUCCUAAGGAGAAGACUGCGGGUUCGAGUCCCGUAUGGAACG", "yeast fitness": "≤ 0.5"}
{"variant": "GUUACGUUGGCGGAAUGGUAACGCGUCUCCCUCCUAAGGGGAAGUCAGCGGGUUCGAGUCCCGUACGGAACG", "yeast fitness": "≤ 0.5"}
